According to ChEMBL document CHEMBL4665875, “Synthesis, biological evaluation and in silico modeling of novel pan-genotypic NS5A inhibitors” (Bioorg Med Chem, 2020):

Assays:
[1] = Cytotoxicity against HCV genotype 1b NS5A infected human HuH7 cells assessed as reduction in cell viability measured after 72 hrs by CellTiter-Glo assay; conditions: HuH7 cells infected with HCV genotype 1b NS5A
[2] = MRT (0 to infinity) in Sprague-Dawley rat at 2 mg/kg, iv measured after 24 hrs by LC-MS/MS analysis; assay type: ADME, organism-based; conditions: in vivo
How it was run: (§1)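 Male Sprague-Dawley rats (8–10 weeks), jugular-vein catheterized and fasted 12 h with water available. Intravenous dose of 2 mg/kg given in 10% DMSO/10% Solutol/80% 0.05 M N-methylglucamine. Blood taken into EDTA at 5, 15, 30 min and 1, 2, 4, 8 and 24 h. Plasma precipitated with acetonitrile plus tolbutamide internal standard, then analysed by LC-MS/MS.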

[3] = MRT (0 to infinity) in Sprague-Dawley rat at 10 mg/kg, po measured after 24 hrs by LC-MS/MS analysis; assay type: ADME, organism-based; conditions: in vivo
How it was run: (§2)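 Male Sprague-Dawley rats (8–10 weeks), jugular-vein catheterized and fasted 12 h with water available. Oral dose of 10 mg/kg given in 0.5% methyl cellulose. Blood taken into EDTA at 15, 30 min and 1, 2, 4, 8 and 24 h. Plasma protein-precipitated with acetonitrile containing tolbutamide internal standard, held at −20 °C for 15 min, centrifuged, then analysed by LC-MS/MS.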

[4] = AUClast in Sprague-Dawley rat at 10 mg/kg, po measured after 24 hrs by LC-MS/MS analysis; assay type: ADME, organism-based; parameters: route oral, dose 10 mg/kg, time 24 hrs; conditions: in vivo
How it was run: as §2

[5] = Cmax in Sprague-Dawley rat at 2 mg/kg, iv measured after 24 hrs by LC-MS/MS analysis; assay type: ADME, organism-based; parameters: route intravenous, dose 2 mg/kg, time 24 hrs; conditions: in vivo
How it was run: as §1

[6] = Cmax in Sprague-Dawley rat at 10 mg/kg, po measured after 24 hrs by LC-MS/MS analysis; assay type: ADME, organism-based; parameters: route oral, time 24 hrs, dose 10 mg/kg; conditions: in vivo
How it was run: as §2

[7] = Tmax in Sprague-Dawley rat at 10 mg/kg, po measured after 24 hrs by LC-MS/MS analysis; assay type: ADME, organism-based; conditions: in vivo
How it was run: as §2

[8] = AUClast in Sprague-Dawley rat at 2 mg/kg, iv measured after 24 hrs by LC-MS/MS analysis; assay type: ADME, organism-based; parameters: route intravenous, time 24 hrs, dose 2 mg/kg; conditions: in vivo
How it was run: as §1

[9] = AUC (0 to infinity) in Sprague-Dawley rat at 2 mg/kg, iv measured after 24 hrs by LC-MS/MS analysis; assay type: ADME, organism-based; parameters: route intravenous, dose 2 mg/kg, time 24 hrs; conditions: in vivo
How it was run: as §1

[10] = Half life in Sprague-Dawley rat at 10 mg/kg, po measured after 24 hrs by LC-MS/MS analysis; assay type: ADME, organism-based; conditions: in vivo; for half-life: Sprague-Dawley
How it was run: as §2

[11] = MRTlast in Sprague-Dawley rat at 10 mg/kg, po measured after 24 hrs by LC-MS/MS analysis; assay type: ADME, organism-based; conditions: in vivo
How it was run: as §2

[12] = AUC (0 to infinity) in Sprague-Dawley rat at 10 mg/kg, po measured after 24 hrs by LC-MS/MS analysis; assay type: ADME, organism-based; parameters: route oral, time 24 hrs, dose 10 mg/kg; conditions: in vivo; for AUC(0-inf): Sprague-Dawley
How it was run: as §2

[13] = MRTlast in Sprague-Dawley rat at 2 mg/kg, iv measured after 24 hrs by LC-MS/MS analysis; assay type: ADME, organism-based; conditions: in vivo
How it was run: as §1

[14] = Tmax in Sprague-Dawley rat at 2 mg/kg, iv measured after 24 hrs by LC-MS/MS analysis; assay type: ADME, organism-based; conditions: in vivo
How it was run: as §1

[15] = Oral bioavailability in Sprague-Dawley rat at 10 mg/kg, po measured after 24 hrs by LC-MS/MS analysis; assay type: ADME, organism-based; conditions: in vivo
How it was run: as §2

[16] = Half life in Sprague-Dawley rat at 2 mg/kg, iv measured after 24 hrs by LC-MS/MS analysis; assay type: ADME, organism-based; conditions: in vivo
How it was run: as §1

SMILES: COC(=O)N[C@H](C(=O)N1CCC[C@H]1c1ncc(-c2ccc(C#CC#Cc3cnc([C@@H]4CCCN4C(=O)[C@H](NC(=O)OC)c4ccccc4)[nH]3)c(-c3ccc(N(C)C)cc3)c2)[nH]1)C(C)C
- CC50 at 72 h [1]: > 10 µM

SMILES: COC(=O)N[C@H](C(=O)N1CCC[C@H]1c1ncc(-c2ccc(C#CC#Cc3cnc([C@@H]4CCCN4C(=O)[C@H](NC(=O)OC)c4ccccc4)[nH]3)c(-c3ccccc3)c2)[nH]1)C(C)C.Cl.Cl
- MRT inf [2]: 1.3 h
- MRT inf [3]: 3.1 h
- AUC(0-t) at 24 h [4]: 12600 ng·h/mL
- Cmax [5]: 7760 ng/mL
- Cmax ([6]; Sprague-Dawley, read-out: Cmax): 2980 ng/mL
- Tmax ([7]; Sprague-Dawley, read-out: Tmax): 2 h
- AUC(0-t) at 24 h [8]: 8260 ng·h/mL
- AUC(0-inf) [9]: 8330 ng·h/mL
- half-life [10]: 96 min
- MRT last at 24 h [11]: 2.8 h
- AUC(0-inf) [12]: 13100 ng·h/mL
- MRT last at 24 h [13]: 1.2 h
- Tmax [14]: 4.98 min
- CC50 at 72 h [1]: > 10 µM
- bioavailability [15]: 31%
- half-life [16]: 72 min

SMILES: COC(=O)N[C@H](C(=O)N1CCC[C@H]1c1ncc(-c2cc(F)c(C#CC#Cc3cnc([C@@H]4CCCN4C(=O)[C@H](NC(=O)OC)c4ccccc4)[nH]3)c(-c3ccccc3)c2)[nH]1)C(C)C
- CC50 at 72 h [1]: > 10 µM

SMILES: COC(=O)N[C@H](C(=O)N1CCC[C@H]1c1ncc(-c2ccc(C#CC#Cc3cnc([C@@H]4CCCN4C(=O)[C@@H](NC(=O)OC)C(C)C)[nH]3)cc2)[nH]1)c1ccccc1
- CC50 at 72 h [1]: > 10 µM

SMILES: COC(=O)N[C@H](C(=O)N1CCC[C@H]1c1ncc(C#CC#Cc2ccc(-c3cnc([C@@H]4CCCN4C(=O)[C@@H](NC(=O)OC)C(C)C)[nH]3)cc2-c2ccccc2)[nH]1)C(C)C
- CC50 at 72 h [1]: > 10 µM

SMILES: COC(=O)N[C@H](C(=O)N1CCC[C@H]1c1ncc(-c2ccc(C#CC#Cc3cnc([C@@H]4CCCN4C(=O)[C@H](NC(=O)OC)c4ccccc4)[nH]3)c(-c3ccc(-c4ccccc4)cc3)c2)[nH]1)C(C)C
- CC50 at 72 h [1]: > 10 µM

SMILES: COC(=O)N[C@H](C(=O)N1CCC[C@H]1c1ncc(C#CC#Cc2ccc(-c3cnc([C@@H]4CCCN4C(=O)[C@@H](NC(=O)OC)C(C)C)[nH]3)cc2-c2ccc(C(C)(C)C)cc2)[nH]1)C(C)C
- CC50 at 72 h [1]: > 10 µM

SMILES: COC(=O)N[C@H](C(=O)N1CCC[C@H]1c1ncc(-c2ccc(C#CC#Cc3cnc([C@@H]4CCCN4C(=O)[C@H](NC(=O)OC)c4ccccc4)[nH]3)c(-c3cccc(F)c3F)c2)[nH]1)C(C)C.Cl.Cl
- MRT inf [2]: 3.3 h
- MRT inf [3]: 0.4 h
- AUC(0-t) at 24 h [4]: 271 ng·h/mL
- Cmax [5]: 1160 ng/mL
- Cmax ([6]; 24 h): 15.2 ng/mL
- Tmax ([7]; 10 mg/kg, 24 h): 0.7 h
- AUC(0-t) at 24 h [8]: 2720 ng·h/mL
- AUC(0-inf) [9]: 2730 ng·h/mL
- t1/2 ([10]; 10 mg/kg, 24 h): 2.5 h
- MRT last at 24 h [11]: 0.3 h
- AUC ([12]; 24 h): 328.7 ng·h/mL
- MRT last at 24 h [13]: 3.2 h
- Tmax [14]: 4.98 min
- CC50 at 72 h [1]: > 10 µM
- bioavailability [15]: 2.4%
- half-life [16]: 192 min

SMILES: COC(=O)N[C@H](C(=O)N1CCC[C@H]1c1ncc(-c2cc(C)c(C#CC#Cc3cnc([C@@H]4CCCN4C(=O)[C@H](NC(=O)OC)c4ccccc4)[nH]3)c(-c3ccccc3)c2)[nH]1)C(C)C
- CC50 at 72 h [1]: > 10 µM

SMILES: COC(=O)N[C@H](C(=O)N1CCC[C@H]1c1ncc(-c2ccc(C#CC#Cc3cnc([C@@H]4CCCN4C(=O)[C@H](NC(=O)OC)c4ccccc4)[nH]3)c(Oc3ccccc3)c2)[nH]1)C(C)C
- CC50 at 72 h [1]: > 10 µM

SMILES: COC(=O)N[C@H](C(=O)N1CCC[C@H]1c1ncc(C#CC#Cc2ccc(-c3cnc([C@@H]4CCCN4C(=O)[C@@H](NC(=O)OC)C(C)C)[nH]3)cc2-c2cccc(-c3ccccc3)c2)[nH]1)C(C)C
- CC50 at 72 h [1]: > 10 µM

SMILES: COC(=O)N[C@H](C(=O)N1CCC[C@H]1c1ncc(-c2ccc(C#CC#Cc3cnc([C@@H]4CCCN4C(=O)[C@H](NC(=O)OC)c4ccccc4)[nH]3)c(-c3cccc(-c4ccccc4)c3)c2)[nH]1)C(C)C
- CC50 at 72 h [1]: > 10 µM

SMILES: COC(=O)N[C@H](C(=O)N1CCC[C@H]1c1ncc(-c2ccc(C#CC#Cc3cnc([C@@H]4CCCN4C(=O)[C@H](NC(=O)OC)c4ccccc4)[nH]3)c(-c3ccc(C(C)(C)C)cc3)c2)[nH]1)C(C)C
- CC50 at 72 h [1]: > 10 µM

SMILES: COC(=O)N[C@H](C(=O)N1CCC[C@H]1c1ncc(-c2ccc(C#CC#Cc3cnc([C@@H]4CCCN4C(=O)[C@H](NC(=O)OC)c4ccccc4)[nH]3)c(Sc3ccccc3)c2)[nH]1)C(C)C
- CC50 at 72 h [1]: > 10 µM

SMILES: COC(=O)N[C@H](C(=O)N1CCC[C@H]1c1ncc(-c2ccc(C#CC#Cc3cnc([C@@H]4CCCN4C(=O)[C@H](NC(=O)OC)c4ccccc4)[nH]3)c(-c3cccc(C(C)(C)C)c3)c2)[nH]1)C(C)C
- CC50 at 72 h [1]: > 10 µM

SMILES: COC(=O)N[C@H](C(=O)N1CCC[C@H]1c1ncc(C#CC#Cc2c(F)cc(-c3cnc([C@@H]4CCCN4C(=O)[C@@H](NC(=O)OC)C(C)C)[nH]3)cc2-c2ccccc2)[nH]1)C(C)C
- CC50 at 72 h [1]: > 10 µM

SMILES: COC(=O)N[C@H](C(=O)N1CCC[C@H]1c1ncc(-c2ccc(C#CC#Cc3cnc([C@@H]4CCCN4C(=O)[C@H](NC(=O)OC)c4ccccc4)[nH]3)c(-c3cccc(F)c3F)c2)[nH]1)C(C)C
- MRT inf [2]: 4.7 h
- MRT inf [3]: 1.5 h
- AUC(0-t) at 24 h [4]: 58.7 ng·h/mL
- Cmax [5]: 114 ng/mL
- Cmax ([6]; Sprague-Dawley, read-out: Cmax): 38.3 ng/mL
- Tmax ([7]; Sprague-Dawley, read-out: Tmax): 1 h
- AUC(0-t) at 24 h [8]: 279 ng·h/mL
- AUC(0-inf) [9]: 285 ng·h/mL
- half-life [10]: 36 min
- MRT last at 24 h [11]: 1.4 h
- AUC(0-inf) [12]: 61.7 ng·h/mL
- MRT last at 24 h [13]: 4.2 h
- Tmax [14]: 4.98 min
- bioavailability [15]: 4.3%
- half-life [16]: 276 min

SMILES: COC(=O)N[C@H](C(=O)N1CCC[C@H]1c1ncc(-c2ccc(C#CC#Cc3cnc([C@@H]4CCCN4C(=O)[C@H](NC(=O)OC)c4ccccc4)[nH]3)c(N(C)c3ccccc3)c2)[nH]1)C(C)C
- CC50 at 72 h [1]: > 10 µM

SMILES: COC(=O)N[C@H](C(=O)N1CCC[C@H]1c1ncc(C#CC#Cc2ccc(-c3cnc([C@@H]4CCCN4C(=O)[C@@H](NC(=O)OC)C(C)C)[nH]3)cc2)[nH]1)c1ccccc1
- CC50 at 72 h [1]: > 10 µM

SMILES: COC(=O)N[C@H](C(=O)N1CCC[C@H]1c1ncc(C#CC#Cc2ccc(-c3cnc([C@@H]4CCCN4C(=O)[C@@H](NC(=O)OC)C(C)C)[nH]3)cc2-c2ccc3ccccc3c2)[nH]1)C(C)C
- CC50 at 72 h [1]: > 10 µM

SMILES: COC(=O)N[C@H](C(=O)N1CCC[C@H]1c1ncc(C#CC#Cc2c(C)cc(-c3cnc([C@@H]4CCCN4C(=O)[C@@H](NC(=O)OC)C(C)C)[nH]3)cc2-c2ccccc2)[nH]1)C(C)C
- CC50 at 72 h [1]: > 10 µM

SMILES: COC(=O)N[C@H](C(=O)N1CCC[C@H]1c1ncc(-c2ccc(C#CC#Cc3cnc([C@@H]4CCCN4C(=O)[C@H](NC(=O)OC)c4ccccc4)[nH]3)c(N3CCN(C)CC3)c2)[nH]1)C(C)C
- CC50 at 72 h [1]: > 10 µM

SMILES: COC(=O)N[C@H](C(=O)N1CCC[C@H]1c1ncc(-c2ccc(C#CC#Cc3cnc([C@@H]4CCCN4C(=O)[C@H](NC(=O)OC)c4ccccc4)[nH]3)c(-c3ccc(N4CCN(C)CC4)cc3)c2)[nH]1)C(C)C
- CC50 at 72 h [1]: > 10 µM
